Here are results for 24 compounds from ChEMBL document CHEMBL1148798, “High-efficacy 5-HT1A agonists for antidepressant treatment: a renewed opportunity” (J Med Chem, 2007).

In data set [1] the target is T1, 5-hydroxytryptamine receptor 1A (Homo sapiens) (UniProt P08908).
T1 sequence (whole entry): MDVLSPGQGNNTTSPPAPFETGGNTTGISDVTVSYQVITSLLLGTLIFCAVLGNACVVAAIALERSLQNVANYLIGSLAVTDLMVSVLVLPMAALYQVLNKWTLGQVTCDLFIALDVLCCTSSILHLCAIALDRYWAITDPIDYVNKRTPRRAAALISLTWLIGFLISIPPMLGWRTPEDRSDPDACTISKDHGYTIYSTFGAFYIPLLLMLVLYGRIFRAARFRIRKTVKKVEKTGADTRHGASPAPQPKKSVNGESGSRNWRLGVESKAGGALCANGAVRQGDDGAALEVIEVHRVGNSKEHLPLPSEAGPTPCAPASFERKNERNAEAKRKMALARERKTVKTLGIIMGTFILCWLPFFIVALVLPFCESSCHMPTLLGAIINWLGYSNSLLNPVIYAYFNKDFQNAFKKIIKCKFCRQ
The data set can be described thus: Agonist activity at human 5HT1A receptor expressed in C6 cells assessed as stimulation of [35S]GTP-gamma-S binding relative to 5-hydroxytryptamine. The format is functional, cell-based. The method in brief:
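Membranes from C6-glial cells expressing h5-HT1A, diluted 20-fold in 20 mM HEPES with 30 µM GDP, 100 mM NaCl, 3 mM MgCl2, 0.2 mM ascorbic acid (16-38 µg protein). Compound preincubated 30 min at 25 °C, then 500 pM [35S]GTPγS added. Six concentrations tested. Nonspecific binding with 10 µM GTPγS.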
(In general: GTPγS is a poorly hydrolysed GTP analogue; its binding reports G protein activation.)

For data set [2], the target named is T2, 5-hydroxytryptamine receptor 1A (Homo sapiens, UniProt P08908).
T2 sequence (P08908 whole entry): T1 sequence (whole entry)
The data set can be described thus: Agonist activity at human 5HT1A receptor expressed in C6 cells assessed as stimulation of [35S]GTPgammaS binding. In kind it is functional, cell-based.

Data set [3] concerns the target T3, 5-hydroxytryptamine receptor 1A (Rattus norvegicus, UniProt P19327).
T3 sequence (P19327 whole entry): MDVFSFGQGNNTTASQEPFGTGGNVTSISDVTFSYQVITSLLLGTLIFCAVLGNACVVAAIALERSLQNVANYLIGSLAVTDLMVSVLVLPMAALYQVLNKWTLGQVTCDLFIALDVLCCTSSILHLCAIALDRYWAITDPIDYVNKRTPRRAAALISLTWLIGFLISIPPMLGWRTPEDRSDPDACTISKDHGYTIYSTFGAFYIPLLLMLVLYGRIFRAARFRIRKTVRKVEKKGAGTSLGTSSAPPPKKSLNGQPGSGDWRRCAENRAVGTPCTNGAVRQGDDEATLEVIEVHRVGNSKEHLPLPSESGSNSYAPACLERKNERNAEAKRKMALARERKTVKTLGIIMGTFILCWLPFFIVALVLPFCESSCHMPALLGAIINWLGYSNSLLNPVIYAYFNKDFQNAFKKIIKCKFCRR
Briefly: Binding affinity to 5HT1A receptor in rat cortex membrane. In kind it is cell membranes.

The species entered for data set [4] is Rattus norvegicus. The data set can be described thus: Ratio of ED50 for flat body posture induction in rat to ED50 for forepaw treading induction in rat.
Data set [5] concerns Rattus norvegicus. The data set can be described thus: Induction of forepaw treading in orally dosed rat after 60 mins. In kind it is functional. The settings on record: po, 1 h. A digest of the protocol: (§1)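 Compounds given po in H2O (10 mL/kg) to rats, five per dose, doses as free base. Forepaw treading sampled in 10 s per rat repeated 10 times over 10 min at 55-65 min. Present if uninterrupted for ≥3 s, responder if score ≥1. Flat body posture scored if present the whole period. […] Ratio is FBP ED50/FPT ED50.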

For data set [6], the system named is Rattus norvegicus. The data set can be described thus: Induction of flat body posture in orally dosed rat as after 60 mins. In kind it is functional. The settings on record: po, 1 h. The method in brief: as §1
For data set [7], the system named is Rattus norvegicus. Briefly: Antidepressant like activity in orally dosed rat after 60 mins by forced swimming test. In kind it is functional. The settings on record: po, 1 h. The method in brief: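 Porsolt-type test in rats: 15 min swim in a cylinder with 17 cm water at 25 °C, then 5 min retest 24 h later. Immobility scored blind. Vehicle po after session 1. Compound or vehicle po (10 mL/kg) 1 h before retest, n = 5-12 per dose, doses 0.01-40 mg/kg. Responders had immobility <138 s. […] MSD by Kruskal-Wallis then Dunn's test.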

Data set [8] is described as follows: Bioavailability in dog. The format is ADME, organism-based, Canis lupus familiaris. The settings on record: in vivo.
Data set [9] can be described thus: Bioavailability in rat. The format is ADME, organism-based. The settings on record: in vivo.
Data set [10] is described as follows: Lipophilicity, log D of the compound. The settings on record: octanol/water. The format is physicochemical.
Data set [11] can be described thus: Dissociation constant, pKa of the compound. In kind it is physicochemical.
A short description of data set [12]: Bioavailability in orally dosed rat. The format is ADME, organism-based. The settings on record: in vivo, po.

For the compound `CNc1ccnc(CNCC2(F)CCN(C(=O)c3ccc(F)c(Cl)c3)CC2)n1`, the Emax (commonly the greatest response seen or fitted, relative to the assay's reference) in [1] turned out to be 58.8%. Also, the EC50 (in general, the midpoint of the concentration-response curve) in data set [2] was 309 nM. Moreover, the affinity in data set [3] corresponds to a Ki of 4.79 nM.
As for `O=C(c1ccc(F)c(Cl)c1)N1CCC(F)(CNCc2ccc(CF)cn2)CC1`, in data set [1], the maximal response (Emax) was 61%. Further, the Ratio in data set [4] amounted to 2.6. For the same compound, the ED50 (commonly the dose that gives a 50% effect, or the effect in half of the subjects) in data set [5] was found to be 6.1 mg/kg; in data set [6], 16 mg/kg; in data set [7], 0.17 mg/kg. Besides, the EC50 in [2] was 229 nM. The Ki (as a rule, the equilibrium dissociation constant of an inhibitor or competing ligand from its target) in data set [3] was 1.2 nM.
Take `O=C(c1ccc(F)c(Cl)c1)N1CCC(F)(CNCc2ccc(CO)cn2)CC1`: the Emax in [1] amounted to 80%. For the same compound, the concentration giving a half-maximal response (EC50) in data set [2] was 2040 nM. In [3], the Ki is 7.41 nM.
On the same counts, the results for `CNc1nc(CNCC2(F)CCN(C(=O)c3ccc(F)c(Cl)c3)CC2)ncc1C` are 64.1%, 85.1 nM and 1.74 nM.
Compound `O=C(c1ccc(F)c(Cl)c1)N1CCC(F)(CNCc2ncccn2)CC1` showed a Ki in data set [3] of 95.5 nM.
In the case of `O=C(c1ccc(F)c(Cl)c1)N1CCC(F)(CNCc2ncc(C(F)F)cn2)CC1`, in data set [1], the Emax was 82.5%. For the same compound, the EC50 in [2] is 3630 nM. In [3], this compound had a Ki of 25.1 nM.
For `CCCN(CCC)C1CCc2cccc(O)c2C1` (stereo unspecified) [8-OH-DPAT], the Emax in [1] amounted to 35.9%. Also, the median effective dose (ED50) in data set [5] is 40 mg/kg; in data set [6], above 40 mg/kg; in data set [7], 0.75 mg/kg.
Turning to `CNc1nc(CNCC2(F)CCN(C(=O)c3ccc(F)c(Cl)c3)CC2)ncc1Cl`, in data set [1], the maximal response (Emax) came to 71.8%. The EC50 in data set [2] was 42.7 nM. The Ki in data set [3] was 0.741 nM. The compound further returned an ED50 in data set [7] of 0.32 mg/kg.
Take `O=C(c1ccc(F)c(Cl)c1)N1CCC(F)(CNCc2ncc(Cl)cn2)CC1`: the maximum response (Emax) in data set [1] amounted to 76%. Also, the concentration for a half-maximal effect (EC50) in data set [2] was 155 nM. This compound showed an inhibition constant Ki in data set [3] of 3.39 nM. The compound also registered an ED50 in data set [7] of 0.03 mg/kg.
Compound `CCc1cnc(CNCC2(F)CCN(C(=O)c3ccc(F)c(Cl)c3)CC2)nc1` had a Ki in data set [3] of 56.2 nM.
For the compound `CN(C)c1ccnc(CNCC2(F)CCN(C(=O)c3ccc(F)c(Cl)c3)CC2)n1`, in data set [1], the Emax is 63.4%. The half-maximal effective concentration (EC50) in data set [2] is 89.1 nM. For the same compound, the affinity in [3] corresponds to a Ki of 2.29 nM.
Regarding `O=C(c1ccc(F)c(Cl)c1)N1CCC(F)(CNCc2nccc(-c3ccco3)n2)CC1`, the maximal response (Emax) in data set [1] is 79%. The EC50 in [2] was 10 nM. The compound also gave a Ki in [3] of 0.427 nM. Besides, the ED50 in data set [7] is above 2.5 mg/kg.
In turn, `COC(=O)c1cnc(CNCC2(F)CCN(C(=O)c3ccc(F)c(Cl)c3)CC2)nc1` had a Ki in data set [3] of 219 nM.
On the same count and under the same terms, next, `Cc1cnc(CNCC2(F)CCN(C(=O)c3ccc(F)c(Cl)c3)CC2)cn1`: 66.1 nM.
The same measure, in the same setting: then `O=C(O)c1ccc(CNCC2(F)CCN(C(=O)c3ccc(F)c(Cl)c3)CC2)nc1`, with above 10000 nM.
As to `O=C(c1ccc(F)c(Cl)c1)N1CCC(F)(CNCc2ccc(Cl)cn2)CC1`, the Emax in [1] was determined as 80.4%. Further, the Ratio in [4] is reported as 1.3. For the same compound, the ED50 was determined as 3.8 mg/kg in [5] and 4.9 mg/kg in data set [6]. Further, in data set [2], the EC50 is 69.2 nM. Further, the inhibitory constant (Ki) in [3] was 0.692 nM.
With `COc1ccnc(CNCC2(F)CCN(C(=O)c3ccc(F)c(Cl)c3)CC2)n1`, the Emax in data set [1] was found to be 75.5%. Besides, the EC50 in [2] is 447 nM. Also, the Ki in [3] was 6.46 nM.
Turning to `O=c1[nH]c2ccccc2n1CCN1CCN(c2cccc(C(F)(F)F)c2)CC1` [FLIBANSERIN], in [1], the Emax amounted to 72%. In addition, the ED50 in [5] was above 40 mg/kg; in [6], 20 mg/kg; in [7], above 320 mg/kg. Further, in data set [2], the concentration for a half-maximal effect (EC50) was 631 nM. Further, the Ki in data set [3] is 11.7 nM.
As for `CC(=O)Nc1cccc(N2CCN(CCCCNS(=O)(=O)CC3CCCCC3)CC2)c1` [NALUZOTAN], in [1], the Emax came out at 6.6%. Also, the ED50 in data set [5], in data set [6] and in data set [7] was above 40 mg/kg each time. Moreover, the EC50 in data set [2] was 93.3 nM. In [3], this compound showed a Ki of 30.2 nM.
For the compound `Cc1ccc(CNCC2(F)CCN(C(=O)c3ccc(F)c(Cl)c3)CC2)nc1` [BEFIRADOL], the bioavailability in [8] and in [9] was above 70% in each case. The ED50 worked out at 0.38 mg/kg in data set [5], 1.4 mg/kg in [6] and 0.06 mg/kg in data set [7]. Moreover, the logD (as a rule, the decadic logarithm of the distribution of all forms, ionised or not, between an organic phase and buffer at a given pH) in data set [10] is 2.6. In data set [11], the pKa – broadly, the pH at which an ionisable group is half protonated – is 6.4.
With `O=C(c1ccc(F)c(Cl)c1)N1CCC(F)(CNCc2ccc(C(F)F)cn2)CC1`, the Emax in [1] is 96.4%. Also, in [4], the Ratio is on record as 1.7. Moreover, the values for the ED50 in data set [5] and in data set [6] were 2.5 mg/kg and 4.2 mg/kg, respectively. For the same compound, the EC50 in data set [2] was 240 nM. Further, in [3], the Ki was 3.8 nM.
As to `Cc1cnc(CNCC2(F)CCN(C(=O)c3ccc(F)c(Cl)c3)CC2)nc1`, the bioavailability (usually dose-corrected exposure relative to a reference, in per cent) in data set [12] was above 80%. In addition, in data set [1], the Emax stood at 70.3%. Further, the Ratio in data set [4] is recorded as 5.5. Moreover, the ED50 is 1.5 mg/kg in data set [5], 8.3 mg/kg in [6] and 0.05 mg/kg in [7]. For the same compound, in data set [2], the EC50 is 389 nM. For the same compound, in [3], the inhibition constant Ki was 2.24 nM. For the same compound, in [10], the logD amounted to 1.5. The same compound showed a pKa in [11] of 6.7.
As to `Cc1ccc(CNCC2(F)CCN(C(=O)c3ccc(F)c(Cl)c3)CC2)nn1`, in data set [1], the Emax turned out to be 89.7%. In addition, the EC50 in [2] was 7940 nM. In addition, the Ki in [3] was 5.62 nM.
Take `O=C(c1ccc(F)c(Cl)c1)N1CCC(F)(CNCc2ncc(CO)cn2)CC1`: in data set [3], the Ki is 117 nM.
